Holding throughout (type): functional, cell-based
One test has as its system MCF7. In words: Cytotoxicity against human MCF7 cells after 72 hrs by calcein acetoxymethyl assay. In outline:
(§1)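 Tumour cells kept in DMEM at 37 °C, 5% CO₂, 100% humidity; seeded at about 1.25 × 10⁵ cells/ml and preincubated 12 h. Compounds added at 0.5–50 μM (0.5–200 μM for FeCl₃·6H₂O) for 72 h. Live cells then stained 1 h with calcein AM and fluorescence read at 485/538 nm. IC₅₀ estimated as concentration lethal to 50% of cells; mean of three values.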

A further test has as its system K562. In words: Cytotoxicity against human K562 cells after 72 hrs by calcein acetoxymethyl assay. The method, boiled down: as §1
In the next test the test system is HOS. In words: Cytotoxicity against human HOS cells after 72 hrs by calcein acetoxymethyl assay. In outline: as §1
The next test deals with G-361. The test is described as follows: Cytotoxicity against human G361 cells after 72 hrs by calcein acetoxymethyl assay. The method, boiled down:
as §1

As to `OC[C@@H]1O[C@H](n2cnc3c(NCc4ccc(OC(F)(F)F)cc4)ncnc32)[C@@H](O)[C@H]1O`, the IC50 in the test on MCF7 (Homo sapiens, MCF7, 72 h) was more than 50 µM; in the test on K562 (Homo sapiens, K562, 72 h), more than 50 µM; with HOS (Homo sapiens, HOS, 72 h) it was more than 50 µM; with G-361 (Homo sapiens, G-361, 72 h), more than 50 µM.

As for `OC[C@@H]1O[C@H](n2cnc3c(NCc4ccc(F)cc4)ncnc32)[C@@H](O)[C@H]1O`, the IC50 in the test with MCF7 (Homo sapiens, MCF7, 72 h) is more than 50 µM; with K562 (Homo sapiens, K562, 72 h) it was more than 50 µM; in the test with HOS (Homo sapiens, HOS, 72 h), more than 50 µM; in the test with G-361 (Homo sapiens, G-361, 72 h) it was more than 50 µM.

On to FeCl3.6H2O, for which the IC50 with MCF7 (mcf7), in the test on K562 (k562), with HOS (hos) and with G-361 (g-361) was more than 200 µM throughout.

Broadly, the IC50 is the concentration that inhibits the measured activity by half.
